Data reported in ChEMBL document CHEMBL4513216, “Probing the Open Global Health Chemical Diversity Library for Multistage-Active Starting Points for Next-Generation Antimalarials” (ACS Infect Dis, 2020).

Test: Toxicity liver stage against HepG2, at 10uM
Format: cell-based
Set-up: test concentration 10 uM, cell line HepG2-A16-CD81EGFP
Details: human, HepG2-A16-CD81EGFP cells; read-out: INHIBITION
Summary of the method: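 Uninfected HepG2-A16-CD81EGFP cells, 3 × 10^3 per well, 1536-well, plated on prespotted compound at 10 μM final, parasite-free screening media added to match infected plates; puromycin 10 μM positive, DMSO 0.5% negative; run in parallel with 48 h PbLuc assay at 37 °C, 5% CO2; viability by CellTiter-Glo luminescence, normalized to controls.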

Row | Compound | cytotoxicity at 10 µM
1 | CC1(C)Cc2ccccc2-c2nc(NCCCO)[nH]c(=O)c21 | 3.57%
2 | COc1cc(OC)cc(C2NC(=O)CN2Cc2ccc(Br)cc2)c1 (stereo not given) | -6.67%
3 | Cc1cn2nc(N3CCCC3C(=O)N3CCN(C)CC3)sc2n1 (stereo not given) | -12.6%
4 | CSc1ccccc1C(=O)NCCC(O)c1ccco1 (stereo not given) | -9.95%
5 | CCc1cnc(N2CC[C@@H]3CN(C(C)=O)CCO[C@@H]3C2)nc1 | 9.1%
6 | O=C(c1ccoc1)N1CC[C@@H]2[C@@H](CC1)OCCN2c1cccnc1 | 11.1%
7 | CCOCc1nn(CC2CC2)c2c1CN(C(=O)c1ccno1)CC2 | 1.99%
8 | COc1cc(N2CC[C@@H]3O[C@@H](c4ccnc(C)n4)C[C@H]3C2)ncn1 | 23.1%
9 | Fc1cccc(N2CCc3ncnc(C4CC4)c3CC2)c1 | 11.9%
10 | COCCn1cc(-c2cc(C(=O)N3CCCC3)c3ccccn23)nc1C | 8.61%
11 | COc1cc(N2CC[C@H]3OCC[C@@]3(COc3nccc(C)n3)C2)ncn1 | 11.8%
12 | Cc1cc2nc(SCC(=O)N3CCOCC3)n(CCC(C)C)c(=O)c2[nH]1 | 10.8%
13 | CCc1cccc(-n2nnc(C(=O)O)c2-c2ccncc2)c1 | 7.77%
14 | CCc1noc(C2CCCCN2C(=O)c2ccc(C)o2)n1 (stereo not given) | 14%
15 | COCCNC(=O)c1cc(S(=O)(=O)N2CCCCCC2)cs1 | -14.8%
16 | CNc1ccc(CC2CCCN(C(=O)c3cccc(C)n3)C2)nn1 (stereo not given) | -12.3%
17 | Cc1ncsc1C(=O)N1CCC(O)(CN2CCc3ccccc3C2)C1 (stereo not given) | -8.11%
18 | CC(=O)N1CCCC1c1cc(N2CCN(CC3CC3)CC2)cc(C)n1 (stereo not given) | -2.14%
19 | O=C1NC2(Cc3ccccc31)CN(CC1CCCC1)C2 | 7.58%
20 | Cc1[nH]nc2ncc(C(=O)N3CCN(C(C)(C)C)CC3)cc12 | -4.36%
21 | COc1cccc(C(=O)NS(=O)(=O)c2cc(Cl)sc2Cl)c1OC(F)F | -0.268%
22 | CC(=O)Nc1ccc(CNCC(O)c2ccc(Cl)cc2)cc1 (stereo not given) | -8.74%
23 | CCN(CC)S(=O)(=O)c1ccc(CNC(=O)N2CCC(C#N)CC2)cc1 | 20%
24 | Cc1ccc(F)c(S(=O)(=O)NCc2cccc(CS(C)(=O)=O)c2)c1 | -7.61%
25 | Cc1nc(CNC(C)c2ccc(S(=O)(=O)N(C)C)cc2)no1 (stereo not given) | -4.32%
26 | O=C(O)c1cc(S(=O)(=O)Nc2cccc3c2OCCO3)ccc1F | 12.3%
27 | COc1cc(CN(C)C(=O)NCc2cccc3c2OCO3)ccc1SC | -6.08%

Row | Compound | cytotoxicity at 10 µM
28 | Cc1c(C(=O)NCC(C)C)nnn1-c1cccc2c1CCN(CCO)C2 | 8.09%
29 | O=C(c1cccnc1O)N1CCC(COc2ccccc2)CC1 | 9.53%
30 | CSC1(CNc2ncc(Br)cn2)CCOCC1 | -8.93%
31 | CC(C)OCc1cccc(NC(=O)N(C)Cc2ncnn2C)c1 | 4%
32 | CCCNC(=O)C1CCN(CC2(O)CCC(C)CC2)CC1 (stereo not given) | 4.55%
33 | CS(=O)(=O)Cc1noc(CN2CCN(c3ccccc3Cl)CC2)n1 | 5.09%
34 | OC1(CNC2CCN(Cc3ccncc3)CC2)CCc2ccccc21 (stereo not given) | -1.41%
35 | c1nc(N2CCCCC2Cn2cncn2)c2ccsc2n1 (stereo not given) | -2.49%
36 | COc1cccc(S(=O)(=O)CCN2CCCN(C(C)=O)CC2)c1 | -10.4%
37 | CC1CN(C)c2ccccc2CN1C(=O)c1ccncc1 (stereo not given) | -23.4%
38 | CO[C@H]1CO[C@@]2(CCCN(C(=O)N3CCCC3)C2)C1 | -108%
39 | O=C(c1cccs1)N1CCC2(CC1)CCN(S(=O)(=O)C1CC1)CC2 | -106%
40 | CNCC(=O)Nc1cccc(-c2cnc(NCCS(C)(=O)=O)nc2)c1 | -1.31%
41 | O=C1CCOCCN1Cc1ccc(Cl)c(Cl)c1 | 3.3%
42 | Cc1cc(C)c2nc(C)cc(C(=O)NCc3csc(N(C)C)n3)c2c1 | 13.5%
43 | Cc1ccc(-n2ccnc2-c2cn(C3CCNCC3)nn2)c(Cl)c1 | 3.07%
44 | CC(C)c1ncc(CN2C[C@@H](CN3CCCC3)[C@@H](CO)C2)cn1 | -7.3%
45 | COc1ccccc1-n1nc(-c2ccco2)n(CC(=O)NC(C)C)c1=O | 2.57%
46 | O=C(c1cccnc1SC/C=C/c1ccccc1)N1CC[C@H](O)C1 | -9.66%
47 | Cc1cccc(N2CCN(CCC(=O)NCc3cnc(C)cn3)CC2)c1 | -1.48%
48 | CC(C)CN1C(=O)CC[C@H]2CN(C(=O)Cn3ccccc3=O)CC[C@H]21 | -7.37%
49 | Cc1cnn(C(C)C2CC2)c1NC(=O)c1ccc(Cn2cnnn2)cc1 (stereo not given) | -2.06%
50 | Clc1cccnc1N1CCC(C2CCN(Cc3cccnc3)CC2)C1 (stereo not given) | 2.92%
51 | CN1CCCC2(CCN(C(=O)Cc3cc4c(cc3Cl)OCCO4)C2)C1=O (stereo not given) | 10.1%
52 | CC(C)c1nnc2n1CCN(C(=O)c1cc3cc(F)ccc3[nH]1)C2 | 3.98%
53 | COc1ccc(OC2CCN(Cc3ccn(C)c(=O)c3)CC2)cc1 | -5.25%
54 | CCc1csc(C2CCCN(C(=O)c3ncccn3)C2)n1 (stereo not given) | -1.92%

Row | Compound | cytotoxicity at 10 µM
55 | Cc1cnn(C2CN(CC(=O)NCCc3cccs3)C2)c1 | -3.92%
56 | Cc1nc(C)n(CC2CN(Cc3cccc(OC(C)C)c3)CCO2)n1 (stereo not given) | -5.44%
57 | CC(C)(C)c1ncc(C(=O)NCCNC(=O)Cc2ccccc2)s1 | -6.44%
58 | COCCN1CCC(CNC(=O)C2(c3ccccc3)CCC2)C1 (stereo not given) | -5.36%
59 | c1ccc2oc(CCCN3CCCC(Cn4cncn4)C3)nc2c1 (stereo not given) | -27.8%
60 | COc1ccc(Cl)cc1NCC(=O)NCCNc1ncccn1 | -9.24%
61 | CC(C(=O)N1CCC(Nc2cccnn2)CC1)n1cccn1 (stereo not given) | -9.17%
62 | COc1ccc(NC(=O)C2CC(=O)N(C)C2)cn1 (stereo not given) | -16.5%
63 | Cc1cc(C)n(CC2CCCN2CC(=O)N(C)Cc2ccc(C)o2)n1 (stereo not given) | -15.4%
64 | Cc1cnn(CCC(=O)N2CCCC(c3cc(C)[nH]n3)C2)c1 (stereo not given) | -23.6%
65 | Cn1cnnc1C1CCCN(C(=O)COCc2ccccc2)C1 (stereo not given) | -18.1%
66 | Fc1cccc(Oc2ccc(CNCC3CNc4ccnn4C3)cn2)c1 (stereo not given) | -7.16%
67 | Cc1ccc(N2CCCN(C(=O)C3(C#N)CCCCC3)CC2)nn1 | -7.7%
68 | c1ccc(Cn2cccn2)c(CNCC2CNc3ccnn3C2)c1 (stereo not given) | -10.7%
69 | COc1ncccc1C(=O)N1CCCC(c2cc(C)[nH]n2)C1 (stereo not given) | -7.49%
70 | CC(C)CN1C(=O)CCC12CCC(NC(=O)NCc1cccnc1)CC2 (stereo not given) | -118%
71 | Cn1cc(C(=O)NC[C@H]2OC[C@@H]3CCN(C4CCOCC4)C[C@@H]32)cn1 | 8.01%
72 | CC(C)CN1CCc2[nH]nc(C(=O)N3CCCC3)c2C1 | -98.9%
73 | CC(=O)N1CCc2ncn(C)c2C1C(=O)N1CCCC1 (stereo not given) | 1.9%
74 | Cc1nc(C)c2c(n1)CCN(Cc1nccn1C)CC2 | -122%
75 | Cn1nccc1-c1nnn2c1COCC(CNCC1CC1)C2 (stereo not given) | -98.8%
76 | O=C(C1CCC1)N1CCC2(CCN(Cc3cccc(F)c3)CC2)CC1 | -4.29%
77 | Cc1ccc(CN2Cc3nccn3CC(Cn3cccn3)C2)s1 (stereo not given) | -101%
78 | CC(C)CN1CC[C@@H]2[C@H](CC1)N(S(C)(=O)=O)CCS2(=O)=O | 2.05%
79 | O=C(c1ccsc1)N1CCc2onc(COc3ccccn3)c2C1 | 6.43%
80 | C=C1C(C)(C)[C@@H]2CC[C@]1(C(=O)N1CCC(Cn3cc(CO)nn3)CC1)C2 | -6.01%
